Data published in ChEMBL document CHEMBL3808367, “Novel HIV-1 Non-nucleoside Reverse Transcriptase Inhibitor Agents: Optimization of Diarylanilines with High Potency against Wild-Type and Rilpivirine-Resistant E138K Mutant Virus” (J Med Chem, 2016).
Converted amounts (≈) assume the structure as drawn.

Legend:
[1] = system: Human immunodeficiency virus 1; test: Antiviral activity against rilpivirine resistant HIV1 harboring reverse transcriptase E138K mutant assessed as inhibition of viral infection in human TZM-bl cells measured after 1 day by luciferase reporter gene assay; type: functional, organism-based; settings: Human immunodeficiency virus 1, TZM-bl, 24 h
[2] = system: Human immunodeficiency virus 1; test: Antiviral activity against HIV1 NL4-3 assessed as inhibition of viral infection in human TZM-bl cells measured after 1 day by luciferase reporter gene assay; type: functional, organism-based; settings: Human immunodeficiency virus 1, NL4-3, TZM-bl, 24 h
[3] = system: Human immunodeficiency virus 1; test: Resistance index, ratio of EC50 for rilpivirine resistant HIV1 harboring reverse transcriptase E138K mutant infected in human TZM-bl cells to EC50 for HIV1 NL4-3 infected in human TZM-bl cells; type: functional
[4] = system: Human immunodeficiency virus 1; test: Antiviral activity against HIV1 3B infected in human MT2 cells measured on day 4 post infection by p24 ELISA method; type: functional, organism-based; settings: Human immunodeficiency virus 1, 3B, MT2, 96 h
[5] = Cytotoxicity against human TZM-bl cells assessed as reduction in cell viability after 1 day by CytoTox-Glo assay; type: cell-based; settings: for CC50: tzm, 24 h; for CC50 at 24 h: TZM-bl cells
How it was run: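 TZM-bl cells exposed to graded compound concentrations for 1 day, run in parallel with the antiviral assay. Viability read by CytoTox-Glo following the manufacturer's protocol.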

[6] = Selectivity index, ratio of CC50 for human TZM-bl cells to EC50 for HIV1 3B infected in human MT2 cells; type: toxicity, cell-based
[7] = Aqueous solubility in pH 7.4 phosphate buffer at 10 mg/ml after 4 hrs by UV-HPLC method; type: physicochemical; settings: pH 7.4, 4 h
[8] = Aqueous solubility in 0.01 M Hcl at pH 2 at 10 mg/ml after 4 hrs by UV-HPLC method; type: physicochemical; settings: buffer, pH 2, 4 h
[9] = n-octanol-water partition coefficient, logP of compound at pH 7.4 stirred for 24 hrs followed by overnight incubation by HPLC analysis; type: physicochemical
[10] = Metabolic stability in human liver microsomes assessed as parent compound remaining at 1 uM incubated for 30 mins in presence of NADPH by LC-MS analysis; type: ADME; settings: read-out: Stability
How it was run: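 Compound at 1 µM final with 0.1 mg/mL human liver microsomes, 5 mM MgCl2, 1.0 mM NADPH in 0.1 M potassium phosphate pH 7.4 at 37 °C. Parent measured by LC-MS/MS (MRM, ESI).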

[11] = system: Liver microsome; test: Half life in human liver microsomes at 1 uM by LC-MS analysis; type: ADME
How it was run: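 Compound at 1 µM final with 0.1 mg/mL human liver microsomes, 5 mM MgCl2, 1.0 mM NADPH in 0.1 M potassium phosphate pH 7.4 at 37 °C. Quenched with ice-cold acetonitrile at 0, 5, 15, 30 and 45 min, in duplicate. Parent measured by LC-MS/MS (MRM, ESI).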

[12] = system: Human immunodeficiency virus 1; test: Resistance index, ratio of EC50 for rilpivirine resistant HIV1 harboring reverse transcriptase K101E mutant infected in human TZM-bl cells to EC50 for HIV1 NL4-3 infected in human TZM-bl cells; type: functional
[13] = system: Human immunodeficiency virus 1; test: Antiviral activity against […] resistant HIV1 A17 harboring reverse transcriptase K103N/Y181C double mutant infected in human MT2 cells measured on day 4 post infection by p24 ELISA method; type: functional, organism-based; settings: Human immunodeficiency virus 1, A17, MT2, 96 h
How it was run: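 MT-2 cells (10^4 per well) were infected with 100 TCID50 of IIIB or A17 in RPMI 1640 with 10% FBS, with or without graded compound concentrations, overnight. Medium was then replaced with compound-free medium. On day 4, supernatant was mixed with an equal volume of 5% Triton X-100 and p24 was quantified by ELISA. EC50 was calculated from percent inhibition of p24 production.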

[14] = system: Human immunodeficiency virus 1; test: Resistance index, ratio of EC50 for […] resistant HIV1 A17 harboring reverse transcriptase K103N/Y181C double mutant infected in human MT2 cells to EC50 for HIV1 3B infected in human MT2 cells; type: functional
How it was run: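 Fold change is EC50 against A17 (K103N/Y181C) divided by EC50 against IIIB. Both are from the MT-2 assay: 100 TCID50 virus, overnight exposure to compound, then compound-free medium, and day-4 p24 ELISA.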

[15] = system: Human immunodeficiency virus 1; test: Antiviral activity against multidrug resistant HIV1 harboring reverse transcriptase L74V/M41L/V106A/T215Y multimutant assessed as inhibition of viral infection in human TZM-bl cells measured after 1 day by luciferase reporter gene assay; type: functional, organism-based; settings: Human immunodeficiency virus 1, TZM-bl, 24 h
[16] = system: Human immunodeficiency virus 1; test: Antiviral activity against HIV1 NL4-3 harboring reverse transcriptase E138K mutant assessed as inhibition of viral infection in human TZM-bl cells measured after 1 day by luciferase reporter gene assay; type: functional, organism-based; settings: Human immunodeficiency virus 1, NL4-3, TZM-bl, 24 h
How it was run: (§1)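 Single-round infection of TZM-bl cells with 800 TCID50 of NL4-3 or its RT-mutant variants, with compound at various concentrations. After 1 day, medium was replaced by Bright Glo reagent and luminescence was read.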

[17] = system: Human immunodeficiency virus 1; test: Antiviral activity against HIV1 NL4-3 harboring reverse transcriptase K101E mutant assessed as inhibition of viral infection in human TZM-bl cells measured after 1 day by luciferase reporter gene assay; type: functional, organism-based; settings: Human immunodeficiency virus 1, NL4-3, TZM-bl, 24 h; how it was run: as §1
[18] = system: Human immunodeficiency virus 1; test: Resistance index, ratio of EC50 for multidrug resistant HIV1 harboring reverse transcriptase L74V/M41L/V106A/T215Y multimutant infected in human TZM-bl cells to EC50 for HIV1 NL4-3 infected in human TZM-bl cells; type: functional
[19] = system: Human immunodeficiency virus 1; test: Resistance index, ratio of EC50 for HIV1 NL4-3 harboring reverse transcriptase E138K mutant infected in human TZM-bl cells to EC50 for HIV1 NL4-3 infected in human TZM-bl cells; type: functional
[20] = system: Human immunodeficiency virus 1; test: Resistance index, ratio of EC50 for HIV1 NL4-3 harboring reverse transcriptase K101E mutant infected in human TZM-bl cells to EC50 for HIV1 NL4-3 infected in human TZM-bl cells; type: functional

SMILES | EC50 [1] [nM] | EC50 [2] [nM] | Ratio EC50 [3] | EC50 [4] [nM] | CC50 [5] [µM] | Ratio CC50/EC50 [6] | solubility [7] [µg/mL] | solubility [8] [µg/mL] | logD at 24 h [9] | remaining at 0.5 h, 1 µM [10] [%] | t1/2 [11] [min] | Ratio EC50 [14] | further results
Cc1cc(CCC#N)cc(C)c1Oc1cc(Nc2ccc(C#N)cc2)c(N)cc1CNC1CC1 | 25.7 | 0.53 | 48 | 6.25 | 25.5 | 4080 | 13.6 (≈ 30.1 µM) | 276 (≈ 611 µM) | 3.69 | 78.4 | 99 | – | –
Cc1cc(CCC#N)cc(C)c1Oc1cc(Nc2ccc(C#N)cc2)c(N)cc1CN1CCN(C)CC1 | – | 115 | – | – | – | – | – | – | – | – | – | – | –
CNC(=O)c1cc(N)c(Nc2ccc(C#N)cc2)cc1Oc1c(OC)cc(CCC#N)cc1OC | – | 178 | – | 137 | 42.6 | 311 | – | – | – | – | – | – | –
Cc1cc(CCC#N)cc(C)c1Oc1cc(Nc2ccc(C#N)cc2)c(N)cc1Cl | 19.7 | 11.3 | 1.7 | 1.65 | 10.4 | 6303 | – | – | – | – | – | 2.7 | Ratio EC50 [12]: 3.3; EC50 [13]: 4.49 nM
Cc1cc(CCC#N)cc(C)c1Oc1cc(Nc2ccc(C#N)cc2)c(N)cc1COC(=O)C1CC1 | 23.3 | 1.63 | 14 | 23.2 | 42.2 | 1818 | 1.64 (≈ 3.41 µM) | 1.24 (≈ 2.58 µM) | 2.51 | 4.18 | 11.7 | – | –
COc1cc(/C=C/C#N)cc(Br)c1Oc1ccc(N)c(Nc2ccc(C#N)cc2)n1 | – | 3.25 | – | – | – | – | – | – | – | – | – | – | EC50 [15]: 3.5 nM; EC50 [16]: 3.5 nM; EC50 [17]: 3.5 nM; Ratio EC50 [18]: 1.1; Ratio EC50 [19]: 1.1; Ratio EC50 [20]: 1.1
COCc1cc(N)c(Nc2ccc(C#N)cc2)cc1Oc1c(C)cc(CCC#N)cc1C | 13.3 | 1.45 | 9.2 | – | – | – | – | – | 3.25 | 90.8 | 231 | 0.9 | CC50 at 24 h [5]: > 200 µM
COC(=O)c1cc(N)c(Nc2ccc(C#N)cc2)cc1Oc1c(OC)cc(CCC#N)cc1OC | – | 102 | – | 329 | 128 | 389 | – | – | – | – | – | – | –
CNC(=O)c1cc(N)c(Nc2ccc(C#N)cc2)cc1Oc1c(Br)cc(CCC#N)cc1OC | 12.5 | 5.58 | 2.2 | 2.1 | 52.4 | 24952 | 3.38 (≈ 6.5 µM) | 25.8 (≈ 49.6 µM) | 3.16 | 75.7 | 139 | 14 | EC50 [13]: 29.3 nM
CCOCc1cc(N)c(Nc2ccc(C#N)cc2)cc1Oc1c(C)cc(CCC#N)cc1C | 88.4 | 14.3 | 6.2 | 3.76 | 194 | 51596 | – | – | – | – | – | 12 | EC50 [13]: 46.6 nM
Cc1cc(CCC#N)cc(C)c1Oc1ccc(N)c(Nc2ccc(C#N)cc2)c1 | 113 | 16 | 7.1 | 11.6 | – | > 17241 | – | – | – | – | – | – | CC50 at 24 h [5]: > 200 µM
Cc1cc(/C=C/C#N)cc(C)c1Nc1ccnc(Nc2ccc(C#N)cc2)n1 [RILPIVIRINE] | – | – | – | – | – | – | – | – | > 5 | 80.2 | 116 | – | CC50 at 24 h [5]: > 30 µM
Cc1cc(CCC#N)cc(C)c1Oc1cc(Nc2ccc(C#N)cc2)c(N)cc1C(=O)NC1CC1 | 22.1 | 2 | 11 | 9.58 | 121 | 12630 | 1.94 (≈ 4.17 µM) | 141 (≈ 303 µM) | 2.61 | 63.2 | – | – | –
CNC(=O)OCc1cc(N)c(Nc2ccc(C#N)cc2)cc1Oc1c(C)cc(CCC#N)cc1C | 93.8 | 16 | 5.8 | 8.32 | 46.8 | 5625 | – | – | – | – | – | – | –
CC(=O)OCc1cc(N)c(Nc2ccc(C#N)cc2)cc1Oc1c(C)cc(CCC#N)cc1C | 39.1 | 3.3 | 12 | – | 44.8 | – | – | – | 2.84 | 3 | 10.2 | 3.4 | –
Cc1cc(CCC#N)cc(C)c1Oc1cc(Nc2ccc(C#N)cc2)c(N)cc1Br | 65.2 | 3.26 | – | 0.49 | 84.8 | – | 0.12 (≈ 0.26 µM) | 0.25 (≈ 0.542 µM) | > 5 | 58.3 | 50 | – | EC50 [13]: 13.9 nM
Cc1cc(CCC#N)cc(C)c1Oc1cc(Nc2ccc(C#N)cc2)c(N)cc1C(=O)NC(C)C | – | 72.6 | – | 47.7 | 184 | 3857 | – | – | – | – | – | – | –
CCNC(=O)c1cc(N)c(Nc2ccc(C#N)cc2)cc1Oc1c(C)cc(CCC#N)cc1C | 8.59 | 4.63 | 1.9 | 17.1 | 105 | 6140 | 1.08 (≈ 2.38 µM) | 69.4 (≈ 153 µM) | 3.63 | 85.2 | 173 | – | Ratio EC50 [12]: 4
COC(=O)c1cc(N)c(Nc2ccc(C#N)cc2)cc1Oc1c(Br)cc(CCC#N)cc1OC | 9.98 | 5.19 | 1.9 | < 0.122 | 10.1 | > 82787 | 0.2 (≈ 0.384 µM) | 1.73 (≈ 3.32 µM) | 2.85 | 81.5 | 139 | – | –
Cc1cc(CCC#N)cc(C)c1Oc1cc(Nc2ccc(C#N)cc2)c(N)cc1CN(C)C | 23.4 | 2.73 | 8.6 | 2.16 | 23.8 | 11019 | 23.4 (≈ 53.2 µM) | 260 (≈ 591 µM) | 2.52 | 93.3 | 231 | 1.1 | EC50 [13]: 2.46 nM
Cc1cc(CCC#N)cc(C)c1Oc1cc(Nc2ccc(C#N)cc2)c(N)cc1C(=O)N(C)C | 11.7 | 6.16 | 1.9 | 1.59 | 38.2 | 24025 | 1.08 (≈ 2.38 µM) | 65.1 (≈ 144 µM) | 2.86 | 72.2 | 99 | 45 | EC50 [13]: 72.2 nM
